Key:
[1] = Drug metabolism in human assessed as drug excretion in urine at 50 mg, po up to 12 hrs by liquid scintillation counting; assay type: ADME, organism-based; conditions: in vivo
Procedure, shortened: (§1)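 Healthy males received a single 50-mg oral [14C]saxagliptin solution (91.5 µCi) after a 10-h fast. Urine collected 0–12 h, 12–24 h, then at 24-h intervals to 168 h; feces collected at 24-h intervals. Radioactivity counted by LSC: urine directly, feces as ~20% w/w homogenate combusted before counting. Result expressed as % of actual dose, based on syringe weights.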

[2] = Drug metabolism in human assessed as drug excretion in urine at 50 mg, po after 12 to 24 hrs by liquid scintillation counting; assay type: ADME, organism-based; conditions: in vivo; procedure, shortened: as §1
[3] = Drug metabolism in human assessed as drug excretion in urine at 50 mg, po after 24 to 48 hrs by liquid scintillation counting; assay type: ADME, organism-based; conditions: in vivo; procedure, shortened: as §1
[4] = Drug metabolism in human assessed as drug excretion in urine at 50 mg, po after 48 to 168 hrs by liquid scintillation counting; assay type: ADME, organism-based; conditions: in vivo; procedure, shortened: as §1
[5] = Drug metabolism in human assessed as total drug excretion in urine at 50 mg, po up to 168 hrs by liquid scintillation counting; assay type: ADME, organism-based; conditions: in vivo; procedure, shortened: as §1
[6] = Drug metabolism in human assessed as drug excretion in feces at 50 mg, po up to 24 hrs by liquid scintillation counting; assay type: ADME, organism-based; conditions: in vivo; procedure, shortened: as §1
[7] = Drug metabolism in human assessed as drug excretion in feces at 50 mg, po after 24 to 48 hrs by liquid scintillation counting; assay type: ADME, organism-based; conditions: in vivo; procedure, shortened: as §1
[8] = Drug metabolism in human assessed as drug excretion in feces at 50 mg, po after 48 to 72 hrs by liquid scintillation counting; assay type: ADME, organism-based; conditions: in vivo; procedure, shortened: as §1
[9] = Drug metabolism in human assessed as drug excretion in feces at 50 mg, po after 72 to 96 hrs by liquid scintillation counting; assay type: ADME, organism-based; conditions: in vivo; procedure, shortened: as §1
[10] = Drug metabolism in human assessed as drug excretion in feces at 50 mg, po after 96 to 144 hrs by liquid scintillation counting; assay type: ADME, organism-based; conditions: in vivo; procedure, shortened: as §1
[11] = Drug metabolism in human assessed as total drug excretion in feces at 50 mg, po up to 144 hrs by liquid scintillation counting; assay type: ADME, organism-based; conditions: in vivo; procedure, shortened: as §1
[12] = tested on: Liver microsome; assay: Drug metabolism in human liver microsomes assessed as formation of mono-hydroxylated metabolite at 10 uM after 1 hr by LC-MS/MS analysis in presence of NADPH; assay type: ADME
Procedure, shortened: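 Pooled HLM at 1 mg/ml protein, incubated with 10 µM [14C]saxagliptin and 1 mM NADPH in 100 mM phosphate buffer pH 7.4 at 37°C for 60 min. Quenched with ice-cold acetonitrile; supernatant analysed by LC-MS/MS and off-line radioanalysis.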

[13] = tested on: Liver microsome; assay: Drug metabolism in human liver microsomes assessed as formation of 5-hydroxy saxagliptin at 10 uM after 1 hr by LC-MS/MS analysis in absence of NADPH; assay type: ADME
[14] = tested on: Liver microsome; assay: Drug metabolism in human liver microsomes assessed as formation of 5-hydroxy saxagliptin at 10 uM after 30 mins by LC-MS/MS analysis in presence of 1-aminobenzotriazole
[15] = tested on: Liver microsome; assay: Drug metabolism in human liver microsomes assessed as formation of 5-hydroxy saxagliptin at 1 uM after 30 mins by LC-MS/MS analysis in presence of ketoconazole and troleandomycin
[16] = substrate: N#C[C@@H]1C[C@@H]2C[C@@H]2N1C(=O)[C@@H](N)C12CC3CC(CC(O)(C3)C1)C2; assay: Drug metabolism in assessed as human CYP3A5-mediated formation of 5-hydroxy saxagliptin Michaelis-Menten kinetic analysis; assay type: ADME
Procedure, shortened: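 M2 formation kinetics measured in triplicate at twelve saxagliptin concentrations from 1 to 800 µM. Enzyme source was pooled HLM (0.25 mg/ml, 30 min, 37°C) or expressed CYP3A4 or CYP3A5 (10 pmol/ml, 10 min). Incubations contained 1 mM NADPH and 2 mM MgCl2 in phosphate buffer pH 7.4.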

N#C[C@@H]1C[C@@H]2C[C@@H]2N1[14C](=O)[14C@@H](N)C12CC3CC(CC(O)(C3)C1)C2 gave a Drug excretion [1] of 68.15%, a Drug excretion [2] of 3.26% and a Drug excretion [3] of 1.9%. The Drug excretion [4] was 1.6%, the Drug excretion [5] was 74.89% and the Drug excretion [6] was 7.22%. For the same molecule, the Drug excretion [7] was 8.46%, the Drug excretion [8] was 2.86% and the Drug excretion [9] was 1.13%. For the same molecule, the Drug excretion [10] was 2.39%, the Drug excretion [11] was 22.05% and the Drug metabolism [12] was “metabolite_detected”. For the same molecule, the Drug metabolism [13] was “metabolite_not_detected”, the Drug metabolism [14] was “metabolite_not_detected” and the Drug metabolism [15] was “metabolite_not_detected”.

B1: Cytochrome P450 3A5 (Homo sapiens) (protein)
chain: MDLIPNLAVETWLLLAVSLVLLYLYGTRTHGLFKRLGIPGPTPLPLLGNVLSYRQGLWKFDTECYKKYGKMWGTYEGQLPVLAITDPDVIRTVLVKECYSVFTNRRSLGPVGFMKSAISLAEDEEWKRIRSLLSPTFTSGKLKEMFPIIAQYGDVLVRNLRREAEKGKPVTLKDIFGAYSMDVITGTSFGVNIDSLNNPQDPFVESTKKFLKFGFLDPLFLSIILFPFLTPVFEALNVSLFPKDTINFLSKSVNRMKKSRLNDKQKHRLDFLQLMIDSQNSKETESHKALSDLELAAQSIIFIFAGYETTSSVLSFTLYELATHPDVQQKLQKEIDAVLPNKAPPTYDAVVQMEYLDMVVNETLRLFPVAIRLERTCKKDVEINGVFIPKGSMVVIPTYALHHDPKYWTEPEEFRPERFSKKKDSIDPYIYTPFGTGPRNCIGMRFALMNMKLALIRVLQNFSFKPCKETQIPLKLDTQGLLQPEKPIVLKVDSRDGTLSGE
For B1, the Km [16] was 252 µM and the Vmax [16] was 2.4e-05 µmol/min.
